Screening results as filed in PubChem BioAssay.
A selection: hits, their analogues and other compounds. The true share with any hit is near 1.8%.
DAGLB inhibitor: diacylglycerol lipase beta (human) inhibition; Q8NCG7; inhibition, % at 5.17 µM; AID 504411; HEK293T DAGLB membrane lysate, EnzChek fluorogenic substrate; hit rate 0.059% among 340,000; in the data active = inhibition above about 34%
Target sequence (Q8NCG7 whole entry, looked up): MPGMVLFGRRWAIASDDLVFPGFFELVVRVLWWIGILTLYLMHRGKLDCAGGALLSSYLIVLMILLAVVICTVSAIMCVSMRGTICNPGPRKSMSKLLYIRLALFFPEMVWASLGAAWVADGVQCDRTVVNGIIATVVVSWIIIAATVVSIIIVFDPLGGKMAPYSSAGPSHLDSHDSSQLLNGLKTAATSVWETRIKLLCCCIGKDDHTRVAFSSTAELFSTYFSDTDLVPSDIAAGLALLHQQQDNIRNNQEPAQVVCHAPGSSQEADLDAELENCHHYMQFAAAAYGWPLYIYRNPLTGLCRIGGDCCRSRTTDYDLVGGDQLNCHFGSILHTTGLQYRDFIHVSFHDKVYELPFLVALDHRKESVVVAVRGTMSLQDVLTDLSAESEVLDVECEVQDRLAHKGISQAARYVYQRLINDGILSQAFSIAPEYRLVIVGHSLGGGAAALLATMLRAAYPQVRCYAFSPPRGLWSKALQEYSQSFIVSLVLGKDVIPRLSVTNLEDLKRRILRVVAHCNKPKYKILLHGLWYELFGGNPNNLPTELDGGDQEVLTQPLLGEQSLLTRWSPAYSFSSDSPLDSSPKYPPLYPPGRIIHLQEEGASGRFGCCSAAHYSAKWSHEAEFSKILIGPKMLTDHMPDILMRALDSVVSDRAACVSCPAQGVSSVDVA
SKN-1 block: blocks SKN-1 activity in C. elegans | C. elegans VP596 Pgst-4::GFP/RFP ratio, acrylamide-induced, 24 h | inhibition, % at 21.8 µM | hit rate 0.49% among 360,000;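 active = interference check ratio from 0.5 to 1.5 plus GFP to RFP signal ratio inhibition reaching or exceeding a fixed threshold, cut at about 30% in these data, passing the limit was not always enough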
rRNA inh HTS: selective bacterial rRNA inhibition in E. coli | AID 720706 | E. coli WT GFP vs humanized-ribosome RFP mutants, fluorescence, 24 h; stronger effect = lower value; DMSO median 0, no signal -100 | GFP signal change (wild-type ribosome), % (test concentration not listed) | hit rate 1.6% among 350,000;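 active = significant combined selectivity score with lowered wild-type GFP, culture density cut under 30%, mutant RFP and density less affected; inactive = any of these conditions unmet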
iPSC survival up: increases survival of single human iPS cells; hiPSC single-cell survival, ATPlite luminescence; 100% = ROCK inhibitor wells, 0% = DMSO; survival enhancement, % at 20 µM; hit rate 0.044% among 360,000; in the data active = survival enhancement above about 18%;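 also: cells exposed to compounds for 16 hours before the ATP read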
MT1-MMP act inh: MT1-MMP (human) activation inhibition. P50281. HT1080 RFP-PRO-GFP cells, GFP/RFP ratio fluorescence, overnight; percent of plate control window, DMSO zero. GFP/RFP ratio change, % at 20 µM. hit rate 0.061% among 360,000. AID 651647;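 active = GFP/RFP ratio change of at least 30% with cell ATP level not reduced by more than half and red fluorescence within 50% of control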
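Test system: HT1080 RFP-PRO-GFP cells; Benchmarks: DMSO and RFP-L50D-GFP cell wells; Timing: cells overnight before dosing, compound overnight, 37 °C, 5% CO2; Compound: one 20 µM compound dose with 1% DMSO; Read-out: GFP/RFP fluorescence ratio.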
Cneo AK release: Cryptococcus neoformans lysis via adenylate kinase release; lysis activity, % at 15 µM; C. neoformans lysis, adenylate kinase release luminescence, 4 h; normalised: neutral wells 0, clomiphene wells 100; hit rate 0.2% among 360,000;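 active = mean lysis activity across replicates of at least 80%, whatever share of replicates individually reach that level; inactive = mean lysis activity below 80%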
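Schedule: static 4 h at 37 °C with compound, 1 h detection; system: C. neoformans cells; benchmarks: Clomiphene as positive control; buffer or medium: fresh YPD medium; measure: luminescence rise reflecting yeast cell lysis; measured by: luminescent adenylate kinase detection reagent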
A number is an active result; 0 = inactive; - = not tested or not shown; ! = a repeat was not active.

SMILES	DAGLB inhibitor	SKN-1 block	rRNA inh HTS	iPSC survival up	MT1-MMP act inh	Cneo AK release
N#Cc1ccc(-c2ccc3c(c2)[C@@H]2[C@@H](CCN2C(=O)C2CCC2)[C@H](CO)N3)cc1	-	-	0	-	-	-
N/C(Cc1cccc2ccccc12)=N\OC(=O)c1ccc(Br)o1	-	-	0	-	-	-
CCCNC(=O)C[C@@H]1C[C@@H]2c3cc(NS(C)(=O)=O)ccc3O[C@@H]2[C@@H](CO)O1	-	-	0	-	-	0
N/C(=N\OC(=O)c1cc([N+](=O)[O-])ccc1Cl)c1ccccn1	0	0	0	0	0	-
Cc1ccc2[nH]c3c(=O)n4c(nc3c2c1)SCC4	0	0	0	0	0	-
S=c1[nH]nc(-c2ccncc2)n1/N=C/C=C/c1ccccc1	0	0	-23	0	0	-
Cc1ccc2nc(NC(=O)CN3C(=O)C4CC=CCC4C3=O)sc2c1 (stereo not drawn)	0	0	-25	0	0	-
O=C(NC(=S)NCCc1ccccc1)c1ccccc1F	0	0	-31	0	0	0
CC(=O)N1[C@@H]2c3ccc(-c4ccccc4)c(=O)n3C[C@H]1[C@H](CO)[C@H]2C(=O)Nc1ccccc1	-	-	0	-	-	87
Cc1ccc(OCCn2cnc3c(N)ncnc32)cc1	0	0	-	0	0	0
NNC(=O)c1cccc(S(=O)(=O)Nc2cc(Cl)ccc2Cl)c1	0	0	-20	0	0	-
CCCCN1CC(N2CCN(Cc3ccccc3)CC2)CS1(=O)=O (stereo not drawn)	-	0	-32	0	0	0
COc1ccccc1-n1cnc2cc(NCc3ccccc3O)ccc21	0	0	-18	0	0	0
O=C(Nc1ccncc1)c1cc(S(=O)(=O)N2CCCC2)ccc1Cl	0	0	0	47	0	0
Cc1ccc(Nc2nc(N)c([N+](=O)[O-])c(N3CCOCC3)n2)cc1	0	0	-	0	0	-
Cc1ccc(CNC(=O)c2ccc(Br)o2)cc1	0	0	-18	0	0	0
COCCNC(=O)C[C@H]1CC[C@@H]2[C@H](COc3ccc(NC(=O)c4cnccn4)cc3C(=O)N2C)O1	-	-	0	-	-	0
C#Cc1cccc(C(=O)N2CCCC(Nc3cccc(F)c3)C2)c1 (stereo not drawn)	0	0	-33.1	0	0	0
O=C(COc1ccc(F)cc1Cl)Nc1cccc(S(=O)(=O)N2CCCC2)c1	0	0	0	0	0	0
C[C@@H]1CN([C@@H](C)CO)S(=O)(=O)c2ccc(/C=C/c3ccccc3)cc2O[C@H]1CN(C)C(=O)NC1CCCC1	-	-	0	-	-	0
C[C@@H]1CCCCO[C@H](CN(C)C(=O)NC2CCCCC2)[C@H](C)CN([C@H](C)CO)C(=O)c2cc(NC(=O)C3CCCCC3)ccc2O1	-	-	0	-	-	0
Cn1c(/C(C#N)=C/c2cccc(O)c2)nc2ccccc21	0	0	-24	0	0	0
CCc1c(C(=O)Nc2ccc(OC)cc2)[nH]c(C)c1C(C)=O	0	0	-	21.7	0	0
COc1ccc2c3c([nH]c2c1)[C@H](CO)N(C(=O)c1cccnc1)CC31CCN(C(=O)c2cccnc2)CC1	-	-	0	-	-	-
Cc1ccc(S(=O)(=O)N[C@@H]2CCCN(Cc3cccc(OCCO)c3)C2)cc1	-	-	-	-	-	85
SMILES	DAGLB inhibitor	SKN-1 block	rRNA inh HTS	iPSC survival up	MT1-MMP act inh	Cneo AK release
CCOC(=O)C1=CCN(S(=O)(=O)c2ccc(C)cc2)[C@H]1c1ccccc1Cl	-	0	-29	0	0	0
CC(C)C(=O)N1CCN(c2ccccc2NC(=O)COc2ccccc2)CC1	0	0	-27	0	0	0
COc1ccc2c3c([nH]c2c1)[C@@H](CO)N(C(=O)c1cccc(F)c1)CC31CCN(C(=O)c2ccccc2)CC1	-	-	0	-	-	-
COc1cc(NC(=O)c2cccnc2)c(OC)cc1NC(=O)c1ccc(Br)cc1	0	0	-	0	0	0
C/C(=N\NC(=O)COc1ccc(C)cc1Br)c1cc([N+](=O)[O-])cs1	0	0	-23	0	0	0
CC(C)C#Cc1ccc2c(c1)O[C@@H](CN(C)C(=O)NC(C)C)[C@@H](C)CN([C@@H](C)CO)S2(=O)=O	-	-	0	-	-	0
CCS(CC)=NS(=O)(=O)c1ccc(NC(C)=O)cc1	0	0	-	0	0	122.6
O=C(CSc1nnnn1C1CCCCC1)NCCc1ccccc1	0	0	-28	0	0	0
Cc1ccc(C[n+]2cc(-c3ccc(Cl)cc3)n3c2CCC3)cc1	-	0	-47	0	0	0
O=C(NCCCCc1ccccc1)c1ccccc1F	0	0	0	0	0	0
O=S(=O)(c1cccc2c(S(=O)(=O)N3CCCC3)cccc12)N1CCCC1	0	36	-	0	0	-
O=C(CN1CCCC1)Nc1sc2c(c1C(=O)Nc1ccc(Br)cc1)CCC2	0	37.9	0	0	0	0
O=C(Nc1ccccc1Cl)N1C[C@@H]2[C@H](c3ccccc31)[C@@H](CO)N2Cc1ccccc1	-	-	0	-	-	0
O=C(C[C@H]1C=C[C@@H](NS(=O)(=O)c2ccccc2)[C@@H](CO)O1)N1CCN(c2ccccc2)CC1	-	-	0	-	-	-
COc1ccc(-c2nc(C#N)c(NCC3CCCO3)o2)cc1 (stereo not drawn)	0	0	-	0	0	0
Cc1ccc(-c2nc3cnccn3c2Nc2ccc3c(c2)OCO3)o1	0	0	-17	0	0	0
CN(C)S(=O)(=O)Nc1cc(Cl)cc(Cl)c1	0	0	-36.9	0	0	-
CCCN(C)C[C@H]1Oc2ncc(C#Cc3ccc(OC)cc3)cc2C(=O)N([C@H](C)CO)C[C@H]1C	-	-	0	-	-	0
Cc1cc2cc(CNC(=O)CCC(=O)O)ccc2n1C	0	38	0	0	0	-
CC(C)Oc1ccc(C(=O)NC(=S)Nc2ccc(Cl)c(C(=O)O)c2)cc1	0	0	-20.6	0	0	-
CCOc1ccccc1C1NC(=O)NC(C)=C1C(=O)OCc1ccccc1 (stereo not drawn)	0	0	0	0	0	0
Cc1ccc2nc(SCC(=O)Nc3cccc(S(=O)(=O)N(C)C)c3)[nH]c2c1	0	0	-	0	0	-
